Laboratory results published in ChEMBL document CHEMBL1121368, “7-(Aminoacyl) and 7-(aminoalkyl) derivatives of 1,2,6,7-tetrahydroindolo[1,7-ab][1,5]benzodiazepines as potential antidepressant agents” (1980).
Calls of active or inactive are those of the source. The rule behind the calls is not given here.

Species: Mus musculus
Assay: Evaluated for antidepressant activity by its ability to inhibit tetrabenazine-induced (TBZ) ptosis in mice; Inactive
Format: functional, organism-based
Conditions: not given

Row | SMILES | ED50
1 | CNCCCN1c2ccccc2N2CCc3cc(Cl)cc(c32)C1C (stereo unspecified) | inactive
2 | CNCCN1c2ccccc2N2CCc3cc(Cl)cc(c32)C1C (stereo unspecified) | inactive
3 | CC1c2cc(Cl)cc3c2N(CC3)c2ccccc2N1C(=O)CCN(C)C (stereo unspecified) | inactive
4 | CC1c2cc(Cl)cc3c2N(CC3)c2ccccc2N1C(=O)CN(C)C (stereo unspecified) | inactive
5 | CNCC(=O)N1c2ccccc2N2CCc3cc(Cl)cc(c32)C1C (stereo unspecified) | inactive
6 | CNCCC(=O)N1c2ccccc2N2CCc3cc(Cl)cc(c32)C1C (stereo unspecified) | inactive

Test system: not listed separately
Assay: Evaluated for antidepressant activity by its ability to inhibit tetrabenazine-induced (TBZ) ptosis in mice
Format: functional
Conditions: Mus musculus
Method in brief: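 Mice given tetrabenazine to induce ptosis; inhibition of ptosis scored. Compounds were screened at 20 mg/kg ip. […] ">20" marks activity at the 20 mg/kg ip screening dose without a dose-response run.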

Row | SMILES | ED50
7 | CN(C)CC(=O)N1Cc2cccc3c2N(CC3)c2ccccc21 | > 20 mg/kg
8 | CN(C)CCC(=O)N1Cc2cccc3c2N(CC3)c2ccccc21 | > 20 mg/kg
9 | CCCNCC(=O)N1c2ccccc2N2CCc3cccc(c32)C1C (stereo unspecified) | > 20 mg/kg
10 | CN(C)CCC(=O)N1c2ccccc2N2CCc3cccc(c32)C1C1CCCCC1.Cl (stereo unspecified) | > 20 mg/kg
11 | Br.Br.CNCCCN1Cc2cccc3c2N(CC3)c2ccccc21 | 1.5 mg/kg
12 | Br.Br.CNCCN1c2ccccc2N2CCc3cccc(c32)C1C (stereo unspecified) | 8 mg/kg
13 | CC1c2cccc3c2N(CC3)c2ccccc2N1C(=O)CCN1CCCCC1 (stereo unspecified) | > 20 mg/kg
14 | CNCCCN1c2ccccc2CCc2ccccc21 [DESIPRAMINE] | 1.5 mg/kg
15 | CC1c2cccc3c2N(CC3)c2ccccc2N1C(=O)CN(C)C (stereo unspecified) | 13.5 mg/kg
16 | CNCCC(=O)N1c2ccccc2N2CCc3cccc(c32)C1C (stereo unspecified) | 4 mg/kg
17 | CNCCN1Cc2cccc3c2N(CC3)c2ccccc21.O=C(O)C(=O)O | > 20 mg/kg
18 | CCCNCCC(=O)N1c2ccccc2N2CCc3cccc(c32)C1C.Cl (stereo unspecified) | > 20 mg/kg
19 | CC1c2cccc3c2N(CC3)c2ccccc2N1C(=O)CCCN(C)C.Cl (stereo unspecified) | > 20 mg/kg
20 | CNCC(=O)N1c2ccccc2N2CCc3cccc(c32)C1C (stereo unspecified) | 2 mg/kg
21 | CN(C)CCCN1Cc2cccc3c2N(CC3)c2ccccc21.Cl.Cl | 16 mg/kg
22 | CN(C)CCN1c2ccccc2N2CCc3cccc(c32)C1CCc1ccccc1.O=C(O)C(=O)O (stereo unspecified) | > 20 mg/kg
23 | CNCC(=O)N1Cc2cccc3c2N(CC3)c2ccccc21 | > 20 mg/kg
24 | CC1c2cccc3c2N(CC3)c2ccccc2N1C(=O)CCN1CCN(c2ccccc2)CC1 (stereo unspecified) | > 20 mg/kg
25 | Br.CC1c2cccc3c2N(CC3)c2ccccc2N1CCN(C)C (stereo unspecified) | 5 mg/kg
26 | CNCCCN1c2ccccc2N2CCc3cccc(c32)C1C.Cl.Cl (stereo unspecified) | 9.5 mg/kg
27 | Br.Br.CCCNCCN1c2ccccc2N2CCc3cccc(c32)C1C (stereo unspecified) | > 20 mg/kg
28 | CC1c2cccc3c2N(CC3)c2ccccc2N1C(=O)CCN(C)C (stereo unspecified) | 16 mg/kg
29 | CN(C)CCC=C1c2ccccc2CCc2ccccc21 [AMITRIPTYLINE] | 4.5 mg/kg
30 | CCN(CC)CCC(=O)N1c2ccccc2N2CCc3cccc(c32)C1C (stereo unspecified) | > 20 mg/kg
31 | Br.Br.CC1c2cccc3c2N(CC3)c2ccccc2N1CCN (stereo unspecified) | 2.2 mg/kg
